Screening results deposited in PubChem BioAssay by The Scripps Research Institute Molecular Screening Center.
mABHD4 FP = ABHD4 inhibitors, primary screen, biochemical, fluorescence polarization, mouse; 0.54% of 370,000 active; purified mABHD4, FP-Rh probe fluorescence polarization; AID 720543, 2013; inhibition, % at 8.92 µM; (Lyso)-N-acylphosphatidylethanolamine lipase (Mus musculus), Q8VD66;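 active = inhibition exceeding the mean over every tested compound plus 3 SD, cut at about 30% in these data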;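 also: 0% = plate median of compound wells and 100% = S159A mutant with DMSO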
Target sequence (Q8VD66 whole entry, looked up): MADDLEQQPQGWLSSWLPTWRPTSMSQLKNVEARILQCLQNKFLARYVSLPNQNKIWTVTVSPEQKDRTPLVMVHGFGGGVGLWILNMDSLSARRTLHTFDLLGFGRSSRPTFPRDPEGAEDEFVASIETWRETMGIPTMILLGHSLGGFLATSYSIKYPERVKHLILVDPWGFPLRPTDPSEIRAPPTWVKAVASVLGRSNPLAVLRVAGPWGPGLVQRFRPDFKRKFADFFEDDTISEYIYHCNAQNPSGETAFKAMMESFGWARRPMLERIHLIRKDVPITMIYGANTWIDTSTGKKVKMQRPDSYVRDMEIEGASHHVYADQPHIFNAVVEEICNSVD
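System: mouse ABHD4 enzyme, wild type / Medium: HEPES pH 7.0, NaCl, Pluronic buffer / Reagent: FP-Rh activity-based fluorescent probe / Control set: S159A mutant high control, sample median low control / Detection: fluorescence polarization with parallel and perpendicular emission, 525/598 nm / Schedule: 45 min + 60 min at 25 °C / Compound dosing: 8.92 µM, single dose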
PRMT1 inh = PRMT1 methyltransferase inhibitors, primary screen, biochemical, fluorescence polarization; Protein arginine N-methyltransferase 1 (Homo sapiens), Q99873; recombinant PRMT1, activity-based probe fluorescence polarization; inhibition, % at 2.79 µM; 1.3% of 370,000 active; AID 652257, 2013;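 active = inhibition above about 21% made by adding two undisclosed values, limit read from the data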
SIAE inh = human SIAE inhibitors, primary screen, biochemical, fluorescence polarization, FP-Rh probe, 1536-well HTS. Sialate O-acetylesterase (Homo sapiens), Q9HAT2. SIAE FP-Rh probe binding. inhibition, % at 9.66 µM. 0.69% of 370,000 active. AID 1053197, 2014;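 active = inhibition above a cutoff: mean of compounds within the control limits plus 3 SD of those, cut at about 17% in these data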;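 also: 0% = plate median of compound wells and 100% = probe without SIAE protein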
TCR-CD3 inh = inhibitors of human TCR-CD3 interaction, primary screen, biochemical, fluorescence, TAMRA-labeled TCR probe; AID 651800, 2012; 0.37% of 360,000 active; inhibition, % at 9.4 µM;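 also: recombinant mutant TCR 2C K166C tagged with TAMRA read by polarization; 0% = receptor in buffer alone and 100% = receptor with positive control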
HTRA1 inhibitor = HTRA1 serine protease inhibitors, primary screen, biochemical, fluorescence polarization, HTS | Q92743 | recombinant HTRA1, FP-rhodamine activity-based probe | inhibition, % at 5.96 µM | 0.5% of 340,000 active; in the data active = inhibition above about 36%;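 also: 0% = enzyme with DMSO and 100% = wells lacking enzyme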
HTRA1 conf = HTRA1 protease inhibitors, retest, confirmation, biochemical, fluorescence polarization | shares compounds with HTRA1 inhibitor | recombinant HTRA1, FP-rhodamine activity-based probe | inhibition, % at 5.96 µM | 66% of 1,600 active | AID 540248, 2011;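 active = mean inhibition over three repeats above a set limit taken from the earlier primary screen, cut at about 37% in these data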;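 also: 0% = HTRA1 with DMSO and 100% = wells lacking HTRA1; inhibitors block probe binding so polarization drops and inhibition rises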
BSA TAMRA ctr = compounds interfering with TAMRA-BSA probe, counter-screen for TCR-CD3 interaction inhibitor project, biochemical, fluorescence, TAMRA-labeled BSA. inhibition, % at 9.4 µM. shares compounds with TCR-CD3 inh. AID 652035, 2013. 10% of 1,200 active. TAMRA-labeled BSA probe fluorescence counterscreen; in the data active = inhibition above about 23%;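 also: 0% = buffer low control and 100% = reference high control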
TCR-CD3 inh conf = TCR-CD3 interaction inhibitors, retest, confirmation, biochemical, fluorescence, TAMRA-labeled TCR probe. shares compounds with TCR-CD3 inh. TAMRA-labeled TCR probe fluorescence binding assay. inhibition, % at 9.4 µM. 48% of 1,200 active. AID 652036, 2013
PRMT1 inh conf = PRMT1 methyltransferase inhibitors, confirmation, biochemical, fluorescence polarization, triplicate; 42% of 3,300 active; shares compounds with PRMT1 inh; AID 687036, 2013; recombinant His-PRMT1, activity-based probe fluorescence polarization; inhibition, % at 2.79 µM;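 active = mean inhibition across replicates above the hit cutoff derived for the earlier primary screen, cut at about 22% in these data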
ABHD4 confirm = ABHD4 inhibitors, retest, confirmation, biochemical, fluorescence polarization, mouse | shares compounds with mABHD4 FP | purified mABHD4, FP-Rh probe fluorescence polarization | inhibition, % at 8.92 µM | 55% of 1,800 active;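 active = mean inhibition across replicates above the hit cutoff set in the primary screen, cut at about 30% in these data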;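 also: 0% = wild-type ABHD4 with DMSO and 100% = catalytically dead S159A mutant with DMSO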
SIAE inh conf = human SIAE inhibitors, retest, confirmation, biochemical, fluorescence polarization, FP-Rh probe, triplicate | AID 1117263, 2014 | SIAE FP-Rh activity-based probe | 13% of 2,300 active | shares compounds with SIAE inh | inhibition, % at 9.66 µM;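 active = mean inhibition of the replicates above the hit cutoff set in the primary screen, cut at about 17% in these data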;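 also: 0% = SIAE with DMSO and probe and 100% = probe without SIAE; inhibitors lower polarization as more probe stays unbound to SIAE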
* hit, by the source's call; nt = no result given. Compounds with a hit are over-represented: about 2.5% of the library has one in this group of screens. Rule as the data show it, unless noted: active = inhibition above about 19%; inactive = the rest.

SMILES	mABHD4 FP	PRMT1 inh	SIAE inh	TCR-CD3 inh	HTRA1 inhibitor	HTRA1 conf	ABHD4 confirm	SIAE inh conf	others
Oc1ccc(NCc2cccc(OCc3ccc(F)cc3)c2)cc1	49*	7	40*	25*	58*	6	15	8	BSA TAMRA ctr=5;TCR-CD3 inh conf=4
CCN(CC)c1ccc(/C=N/NC(=O)c2cccc(S(=O)(=O)Nc3ccccc3OC)c2)cc1	-8	3	11	-3	6	nt	nt	nt
CCNC(=S)NNC(=O)c1cccn(Cc2ccc(Cl)cc2)c1=O	14	2	1	12	20	nt	nt	nt
COc1cccc2c1C(=O)c1c(O)c3c(c(O)c1C2=O)C[C@@](O)(C(=O)CO)C[C@@H]3OC1CC(N)C(O)C(C)O1 (stereo not given in full)	75*	141*	54*	125*	73*	65*	55*	55*	BSA TAMRA ctr=156*;TCR-CD3 inh conf=126*
O=C1C(Cl)=C(Nc2ccc3cn[nH]c3c2)C(=O)c2ccccc21	46*	43*	18*	-2	47*	75*	54*	7
O=[N+]([O-])c1ccccc1N/N=C/c1c[nH]c2ccccc12	49*	1	18*	4	78*	76*	89*	21*
Nc1ccc(Nc2nc3ccccc3[nH]2)cc1	31*	6	57*	-17	58*	66*	59*	58*
CC(C)N(CCNC(=O)c1nn(Cc2ccccc2)c(=O)c2ccccc12)C(C)C	-10	4	-3	-3	-4	nt	nt	nt
COc1ccc2c(c1)c(=O)oc1cc(OCC(=O)N3CCc4ccccc4C3)ccc12	1	4	-3	17	-4	nt	nt	nt
Oc1ccc(/C=N/N=C(c2ccccc2)c2ccccc2)c(O)c1O	42*	12	20*	35*	66*	67*	34*	-15	BSA TAMRA ctr=-11;TCR-CD3 inh conf=28*
O=C(O)c1ccc2c(=O)[nH]c(CCl)nc2c1	4	1	-8	-2	4	nt	nt	nt
C(=N\Nc1nc2ccccc2[nH]1)/c1c[nH]c2ccccc12	14	1	21*	4	38*	21	nt	33*
Oc1ccc(NCc2cccs2)cc1	54*	20	20*	21*	37*	4	11	9	BSA TAMRA ctr=2;TCR-CD3 inh conf=6
CCOc1cc(N2CCOCC2)c(OCC)cc1NC(C)C(=O)N1CCN(CC)CC1 (stereo not given)	41*	15	27*	31*	41*	17	nt	4	BSA TAMRA ctr=1;TCR-CD3 inh conf=2
Nc1nc(Sc2ccc([N+](=O)[O-])c3nonc23)c2[nH]cnc2n1	46*	89*	17*	7	59*	71*	49*	0	PRMT1 inh conf=84*
N=c1c(C(=O)NC2CCCCC2)cc2c(=O)n3ccccc3nc2n1Cc1ccccc1	9	0	1	-1	-5	nt	nt	nt
COCCn1c(C)cc(C(=O)CSc2nc3ccccc3c(=O)[nH]2)c1C	-4	3	3	6	1	nt	nt	nt
Oc1c(Cl)cc(Cl)cc1/C=N/NC(=S)NC1CC2C=CC1C2 (stereo not given)	39*	0	20*	23*	52*	54*	41*	21*	BSA TAMRA ctr=-18;TCR-CD3 inh conf=28*
CN1C(=O)NC(c2ccccc2[N+](=O)[O-])C2=C1CCCC2=O (stereo not given)	89*	36*	54*	85*	77*	44*	56*	80*	BSA TAMRA ctr=62*;TCR-CD3 inh conf=44*
CCOC(=O)C1=C(C)N=C2c3ccccc3C(=O)C2C1c1ccc(Cl)cc1 (stereo not given)	35*	0	19*	-2	38*	34	66*	6
CC(Sc1nnc(C(C)Oc2ccccc2F)o1)C(=O)NCc1ccc2c(c1)OCO2 (stereo not given)	6	4	0	-7	0	nt	nt	nt
CC1=C(C)CC(C(=O)NC2CCCC2)C(C(=O)O)C1 (stereo not given)	-2	5	6	2	1	nt	nt	nt
O=C(O)CN1C(=O)c2cccc3c(Br)ccc1c23	0	-1	-6	8	2	nt	nt	nt
COC(=O)[C@]12C[C@H](CC(=O)N3CCSCC3)C(=O)N(Cc3ccc4c(c3)OCO4)C1=C[C@H](C(C)(C)C)O[C@@H]2C	-1	1	-3	0	nt	nt	nt	nt
CCOC(=O)c1c(NC(=O)COc2ccc3ccc(=O)oc3c2)sc(C(=O)N(C)C)c1C	5	-1	8	1	-1	nt	nt	nt
SMILES	mABHD4 FP	PRMT1 inh	SIAE inh	TCR-CD3 inh	HTRA1 inhibitor	HTRA1 conf	ABHD4 confirm	SIAE inh conf	others
Cc1cc(N)ccc1-n1c(C)ccc1C	147*	17	54*	152*	102*	13	nt	3	BSA TAMRA ctr=6;TCR-CD3 inh conf=0
COc1cc(/C=C2\CCCc3c2nc2ccccc2c3C(=O)O)cc(Br)c1O	18	3	2	5	-16	nt	nt	nt
O=C(O)c1cc(N=Nc2c(O)ccc3ccccc23)cc(C(=O)O)c1	-3	4	-5	-8	6	nt	nt	nt
COc1ccc2c(c1)cc(C(=O)N/N=C/c1c(O)c(C(=O)O)cc3ccccc13)n2C	19	2	39*	37*	55*	39*	nt	6	BSA TAMRA ctr=-17;TCR-CD3 inh conf=45*
CCNc1ccc(Br)cc(C(=O)/C=C/c2ccc(Cl)cc2Cl)c1=O	35*	27*	17*	-2	64*	59*	31*	8
CC(=O)N(Cc1ccco1)c1nc(C(=O)Nc2ccc(Cl)cc2)c(C)s1	-21	8	-18	-5	-52	nt	nt	nt
